# Experimental data pooled from the literature.
SMILES,host,medium,route,dose,setting,measurement,value
CNC(=O)n1ccc2cc(Oc3ccnc(NC(=O)c4ccc(C5CCN(CCO)CC5)cc4)c3)c(OCCOC)cc21,human,plasma,oral,35 mg,"single dose, fed, healthy volunteers",Vd/F,14300 L
Cn1cc(Nc2nc(N)nc(-c3cccc(-n4ccc5cc(C6CC6)cc(F)c5c4=O)c3CO)n2)cn1,human,plasma,oral,300 mg,"single dose, fasted",Vd/F,422 L
CC[C@H](C)CCCCC(=O)N[C@@H](CCN)C(=O)N[C@H](C(=O)N[C@@H](CCN)C(=O)N[C@H]1CCNC(=O)[C@H]([C@@H](C)O)NC(=O)[C@H](CCN)NC(=O)[C@H](CCN)NC(=O)[C@H](CC(C)C)NC(=O)[C@@H](Cc2ccccc2)NC(=O)[C@H](CCN)NC1=O)[C@@H](C)O,human,plasma,intravenous,0.75 mg/kg,"single dose, infusion",Vd,20.2 L
CC(=O)O[C@@]12CO[C@@H]1C[C@H](O)[C@@]1(C)C(=O)[C@H](O)C3=C(C)[C@@H](OC(=O)[C@H](O)[C@@H](NC(=O)OC(C)(C)C)c4ccccc4)C[C@@](O)([C@@H](OC(=O)c4ccccc4)[C@H]21)C3(C)C,male Kunming mouse,liver,oral,20 mg/kg,,Cmax,18.9 ng/g
Cc1ccc(C(=O)Nc2ccc(CN3CCN(C)CC3)c(C(F)(F)F)c2)cc1C#Cc1cnc2[nH]ncc2c1,human,plasma,oral,40 mg,"single dose, healthy volunteers",Vd/F,5370 L
NC(=S)NN=Cc1ncccc1N,human,plasma,oral,100 mg,,Vd/F,205 L
Nc1ncn([C@H]2C[C@H](O)[C@@H](CO)O2)c(=O)n1,female C57BL/6 mouse,plasma,intravenous,0.4 mg/kg,,Cmax,319 ng/mL
Cl.[2H]C([2H])([2H])CC(=O)c1cnc(NC(=O)C2CC2)cc1Nc1cccc(-c2ncn(C([2H])([2H])[2H])n2)c1OC,human,plasma,oral,20 mg,"multiple doses, once daily, fasted",Vd/F,240 L
CCN1CCN(Cc2ccc(NC(=O)c3ccc(C)c(NC(=O)c4cncc(-c5cccs5)c4)c3)cc2C(F)(F)F)CC1,mouse,plasma,intraperitoneal,15 mg/kg,single dose,Cmax,582 ng/mL
C=CS(=O)(=O)c1ccc(Nc2nc(OCC3CCCCC3)c3nc[nH]c3n2)cc1,male BALB/c mouse,plasma,intravenous,20 mg/kg,single dose,Cmax,534 ng/mL
